In data set [1] the test system is BV-2. The data set can be described thus: Inhibition of NO production in LPS-activated mouse BV2 cells at 10 uM after 24 hrs by Griess method relative to control. The data set is classed as functional. As to conditions: for inhibition at 10 µM: BV-2, 24 h. The method, boiled down: (§1)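 Murine BV-2 microglia stimulated with LPS 100 ng/mL with or without sample for 24 h; nitrite in culture medium measured by Griess reaction. Percent inhibition relative to LPS control at 10 μM, n = 3; IC50 also derived.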

The nature of data set [2]: Cytotoxicity against mouse BV2 cells assessed as cell viability at 10 uM by MTT assay. The note with it: bv-2, 10 µM. The data set is classed as cell-based. Put shortly: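 BV-2 microglia viability determined by MTT assay alongside the LPS (100 ng/mL) nitrite experiment.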
For orientation: Formazan colour is commonly taken as a measure of viable cells.

For data set [3], the system named is BV-2. The data set can be described thus: Inhibition of NO production in LPS-activated mouse BV2 cells after 24 hrs by Griess method. As to conditions: BV-2, 24 h. Type of data set: functional, cell-based. The method, boiled down:
as §1
A general note: Nitrite, measured by Griess reagent, commonly stands in for NO production.

Data set [4] concerns BV-2. Kind of data set: Inhibition of iNOS expression in LPS-activated mouse BV2 cells at 1-10 uM after 6 hrs by Western blot. The data set is classed as functional, cell-based. The method, boiled down:
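BV-2 cells treated 6 h with compound (1–10 μM) during LPS (100 ng/mL) activation; protein assessed by blotting with anti-tubulin as loading control; representative of three independent experiments.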
A general note: Immunoblotting shows a protein as a band on a membrane.

The source made the active and inactive calls. No cut-off for these calls is given here.

In general, inhibition refers to the relative decrease from the control value, in per cent. A lower inhibition goes with little suppression. Broadly, the IC50 is the midpoint of a concentration-inhibition curve.

As for `COc1ccc(-c2c[nH]c3ccccc3c2=O)cc1`, in data set [1], the result was inactive. Besides, the Activity result in data set [2] was “Toxic”.

On to `CCn1cc(-c2ccc(OC)cc2)c(=O)c2ccccc21`, for which the inhibition at 10 µM in data set [1] was 14.9%. The midpoint of inhibition in data set [3], the IC50, lay at 25.8 µM.

Regarding `COc1ccc(-c2cn(C)c3ccccc3c2=O)cc1`, at 10 µM the inhibition in data set [1] was 31.9%. The IC50 in data set [3] was 18.8 µM.

With `Cn1cc(-c2ccc(O)cc2)c(=O)c2c(O)cc(O)cc21`, at 10 µM the inhibition in data set [1] was 39.3%. Besides, in data set [3], the IC50 worked out at 13.3 µM.

`O=c1c(-c2ccc(O)cc2)c[nH]c2cc(O)cc(O)c12`: the inhibition at 10 µM in data set [1] worked out at 45%. The compound also showed an IC50 in data set [3] of 10.9 µM.

`O=c1c(-c2ccc(O)cc2)c[nH]c2ccccc12` gave an inhibition at 10 µM in data set [1] of 29.5%. Further, the IC50 in data set [3] was found to be 15.6 µM.

Regarding `CCn1cc(-c2ccc(O)cc2)c(=O)c2c(O)cc(O)cc21` [AZAISOFLAVONE], in data set [1], the inhibition at 10 µM worked out at 58.1%. In addition, the Activity result in data set [4] was “Dose-dependent effect”. This compound had an IC50 in data set [3] of 7.83 µM.

As to `CCn1cc(-c2ccc(O)cc2)c(=O)c2ccccc21`, the inhibition at 10 µM in data set [1] came to 27%. Besides, the IC50 in data set [3] turned out to be 18.5 µM.

`Cn1cc(-c2ccc(O)cc2)c(=O)c2ccccc21` displayed an inhibition at 10 µM in data set [1] of 47.4%. The compound also had a half-inhibitory concentration (IC50) in data set [3] of 9.91 µM.

For the compound `COc1ccc(-c2c[nH]c3cc(OC)cc(OC)c3c2=O)cc1`, testing at 10 µM in data set [1] gave an inhibition of 23.2%. Further, inhibition in data set [3] was half-maximal at 20.5 µM (IC50).

The compound `CCn1cc(-c2ccc(OC)cc2)c(=O)c2c(OC)cc(OC)cc21` displayed an inhibition at 10 µM in data set [1] of 27.3%. In data set [3], half-maximal inhibition (IC50) was put at 17.6 µM.

`COc1ccc(-c2c[nH]c3cc(OC)ccc3c2=O)cc1`: the outcome in data set [1] was inactive. Also, in data set [2], the Activity entry was “Toxic”.

The values above are taken from ChEMBL document CHEMBL1154995, “Synthesis of azaisoflavones and their inhibitory activities of NO production in activated microglia” (Bioorg Med Chem Lett, 2008).
